An excerpt weighted towards active compounds, which were near 3.2% of everything screened.
Apaf1 inhib: blocks human Apaf-1 apoptosome activity; O14727; reconstituted apoptosome caspase-3 activity, DEVD-Rh110 fluorescence; inhibition, % at 20 µM; 330,000 compounds, 0.71% hits; active means inhibition of at least 40% at 20 µM;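 further: plate controls were DMSO wells for no effect and DEVD-CHO caspase inhibitor wells for full effect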
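Assay system – apoptosome proteins · Medium – Hepes buffer, pH 7.5 · Also added – cytochrome c with DEVD-Rh110 · Timing – 30 min compound preincubation, 50 min activation, room temperature · Detection – Rh110 fluorescence, excitation 480 nm, emission 540 nm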
MEKK3 PB1 HTS: raises or lowers MEK5 binding to the human MEKK3 PB1 domain | Q99759 | bead-based flow cytometry, Alexa488-MEK5 binding to MEKK3; actives lie on both sides; 0 = blocked by unlabeled MEK5, 100 = vehicle | binding response (% of control), % at 10 µM | 290,000 compounds, 1.4% hits | AID 1529;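 active means binding response more than 3 SD above or below the average of its plate-row segment, actives on both sides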;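 further: Alexa488 bead fluorescence after subtracting the streptavidin-only scavenger bead signal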
Target sequence (Q99759 whole entry, looked up, the tested form may be a part): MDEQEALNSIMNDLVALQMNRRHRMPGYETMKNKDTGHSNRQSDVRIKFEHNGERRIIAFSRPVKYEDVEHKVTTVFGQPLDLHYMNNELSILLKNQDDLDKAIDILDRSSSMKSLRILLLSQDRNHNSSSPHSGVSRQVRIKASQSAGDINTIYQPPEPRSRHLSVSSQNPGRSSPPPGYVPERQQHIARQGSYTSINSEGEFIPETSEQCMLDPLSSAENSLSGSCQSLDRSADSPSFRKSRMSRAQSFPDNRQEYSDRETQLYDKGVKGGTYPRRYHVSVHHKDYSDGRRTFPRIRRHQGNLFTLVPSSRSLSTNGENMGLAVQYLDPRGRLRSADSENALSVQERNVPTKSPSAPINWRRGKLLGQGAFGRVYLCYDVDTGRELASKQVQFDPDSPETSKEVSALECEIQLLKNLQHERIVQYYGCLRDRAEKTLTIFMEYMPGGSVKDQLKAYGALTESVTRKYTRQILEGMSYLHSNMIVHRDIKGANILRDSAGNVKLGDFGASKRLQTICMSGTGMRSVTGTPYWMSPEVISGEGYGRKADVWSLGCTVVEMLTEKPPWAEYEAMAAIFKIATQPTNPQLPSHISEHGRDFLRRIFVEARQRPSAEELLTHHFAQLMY
MEKK2 mut-MEK5: signal of MEK5 binding to mutant human MEKK2 PB1 domain; 290,000 compounds, 0.35% hits; percent response, % at 10 µM; bead flow cytometry, Alexa488-MEK5 binding to MEKK2 mutant; in the data active means percent response above about 24%, passing the limit was not always enough
UBC13 polyUb: blocks human UBC13 polyubiquitin chain formation. inhibition, % at 20 µM. 330,000 compounds, 0.47% hits. AID 485273. TR-FRET; in the data active means inhibition above about 45%, passing the limit was not always enough
MEKK2 WT-MEK5: raises or lowers MEK5 binding to wildtype human MEKK2 PB1 domain | Q9Y2U5 | bead flow cytometry, Alexa488-MEK5 binding to MEKK2 WT; actives lie on both sides | binding response (% of control), % at 10 µM | 290,000 compounds, 1.1% hits | AID 1531; in the data active means binding response below about 67% or above about 130%
Pemphigus Ab inh: human desmoglein-3 autoantibody binding inhibition; binding (percent of control), % at 10 µM; AID 588358; 310,000 compounds, 0.48% hits; DSG3-coupled beads, scFv-anti-DSG3-GFP binding, flow cytometry; hits give low values;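 active means binding more than 3 SD below its plate's average and above zero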;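 further: hits lower antibody fragment binding to DSG3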
Apaf-1 inh conf2: confirmation of Apaf-1 inhibitors; shares compounds with Apaf1 inhib; inhibition, % at 20 µM; 1,800 compounds, 25% hits; reconstituted apoptosome, caspase-3 DEVD-Rh110 fluorescence; AID 504614;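 active means mean inhibition of at least 40% at 20 µM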;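 further: plate controls were DMSO wells for no effect and DEVD-CHO caspase inhibitor control wells for full effect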
Rh110 quench: counter-screen for Apaf-1 inhibitors: fluorescence interference; Rh110 fluorescence interference, quenched caspase reaction; shares compounds with Apaf1 inhib; activation (fluorescence interference), % at 20 µM; 1,800 tested, under 10 active;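 active means signal rise of 40% or more at 20 µM, treated as a fluorescence artifact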
Fluor interf inh: Apaf-1 inhibitor counter-screen fluorescence artifact; AID 588538; IC50, µM; 460 tested, under 10 active; fluorescence interference counterscreen, Apaf-1 assay format; shares compounds with Apaf1 inhib; call rule not given here
The depositor's hits bear a star; ? = inconclusive; nt = no result given; ! = not active in a repeat.

SMILES	Apaf1 inhib	MEKK3 PB1 HTS	MEKK2 mut-MEK5	UBC13 polyUb	MEKK2 WT-MEK5	Pemphigus Ab inh	Apaf-1 inh conf2	Rh110 quench	others
CC1=NN(c2ccc(C)cc2C)C(=O)C1C(c1cccc(O)c1)C1C(=O)N(c2ccc(C)cc2C)N=C1C (stereo unspecified)	85.3*	97.0	-1.0	-30.0	97.0	122.6	27.4	-1.6
O=C(C[C@H]1C[C@@H]2c3cc(NC(=O)c4cccnc4)ccc3O[C@@H]2[C@H](CO)O1)NCc1ccncc1	nt	nt	nt	nt	nt	105.8	nt	nt
NCCNc1cc(N2CCCC2)ccc1[N+](=O)[O-]	-4.8	101.0	-1.0	-87.3	105.0	96.0	nt	nt
Cc1cc(Br)ccc1NC(=O)CN(C)C(=O)c1cccc(S(=O)(=O)N2CCN(C)CC2)c1	nt	nt	nt	nt	nt	93.7	nt	nt
N#Cc1cc2ccc(N3CCOCC3)cc2cc1C#N	82.2*	103.0	1.0	-29.7	102.0	78.5	9.9	10.3
O=C(OCc1nnc(-c2ccccc2)o1)c1ccc([N+](=O)[O-])s1	47.2*	nt	nt	-3.5	nt	103.0	20.6	-2.5
CC(C)CC1C(=O)N(Cc2cn(CCC3OCCCO3)nn2)CCS(=O)(=O)N1Cc1ccc(-c2ccc(Cl)c(Cl)c2)cc1 (stereo unspecified)	nt	nt	nt	nt	nt	104.2	nt	nt
COc1ccccc1N=Nc1ccc(O)c2ncccc12	90.0*	95.0	-2.0	-32.4	97.0	93.2	31.5	14.5
COc1ccc(NC(=O)CSCC(=O)Nc2cc(Cl)ccc2N2CCCC2)cc1	13.9	95.0	-1.0	0.0	104.0	102.6	nt	nt
CCCn1nc(C(=O)Nc2ccc(N3CCOCC3)cc2)c2ccccc2c1=O	5.2	nt	nt	-5.0	nt	82.5	nt	nt
CC1=NN(c2ccccc2)C(=O)/C1=C/c1ccc(Cl)cc1	95.9*	101.0	5.0	-43.6	101.0	115.1	16.1	-2.3
CC(=O)N/C(=C\c1ccccc1)C(=O)OC(C)C(=O)Nc1ccccc1F (stereo unspecified)	5.8	nt	nt	3.2	nt	?	nt	nt
Cc1cc(/C=N/n2cnnc2)c(C)n1-c1ccc(OCc2ccc(Cl)cc2Cl)cc1	45.6*	114.0	4.0	5.2	108.0	101.7	27.8	6.4
CCCCn1c(N)c(N(CC)C(=O)c2ccco2)c(=O)[nH]c1=O	-10.9	nt	nt	-1.2	nt	nt	nt	nt
CC1(C)CC(NC(=O)c2cc(Cl)ccc2Cl)CC(C)(C)N1	0.4	105.0	10.0	-3.1	108.0	97.3	nt	nt
CC1=NN(c2ccccc2)C(=O)/C1=C\c1ccc(Br)s1	96.0*	105.0	-1.0	-7.8	98.0	98.1	37.7	0.9
C=C(C)c1cccc(C(C)(C)NC(=O)NNC(=O)c2ccccc2O)c1	13.3	99.0	-4.0	2.1	100.0	nt	nt	nt
CC1=CC(C)(C)N2C(=O)C(=Nc3ccc(O)cc3)c3cccc1c32	90.2*	103.0	2.0	-27.6	97.0	87.5	14.6	-2.9
Cc1ccc(N(C)S(=O)(=O)c2cccc(C(=O)Nc3ccc(C)cn3)c2)cc1	44.7*	nt	nt	16.1	nt	120.1	37.8	-2.1
O=C(C[C@H]1C[C@H](C(=O)N2CCCCC2)[C@@]2(CCc3ccccc3)c3[nH]c4cc(-c5ccco5)ccc4c3CCN2C1=O)NCCN1CCOCC1	47.7*	nt	nt	nt	nt	92.7	17.1	8.2
O=C(/C=C/c1ccco1)c1ccc(NC(=O)C23CC4CC(CC(C4)C2)C3)cc1	45.4*	98.0	4.0	-0.6	88.0	102.5	15.4	3.5
CN(CCO)c1nc(N)c2c(N)nc3c(c2c1C#N)CC(=O)N3Cc1cccs1	77.1*	107.0	-2.0	-13.9	104.0	103.8	15.0	4.1
CCOc1cccc(-c2cc(=O)[nH][nH]2)c1	43.9*	82.0	-7.0	-13.5	92.0	97.1	8.6	3.9
CCOC(=O)Cn1cc(/C=C/[N+](=O)[O-])c2ccccc21	-2.9	101.0	2.0	-3.4	97.0	105.8	nt	nt
CCCN1C(=O)/C(=C/c2c(N3CCNC(=O)C3CC(=O)OC)nc3c(C)cccn3c2=O)SC1=S (stereo unspecified)	nt	91.0	-17.0	nt	81.0	nt	nt	nt
SMILES	Apaf1 inhib	MEKK3 PB1 HTS	MEKK2 mut-MEK5	UBC13 polyUb	MEKK2 WT-MEK5	Pemphigus Ab inh	Apaf-1 inh conf2	Rh110 quench	others
Cn1c(-c2ccsc2)c(-c2cccs2)c2cc(Br)ccc21	15.3	nt	nt	-12.9	nt	97.4	nt	nt
Cc1ccc(NC(=O)CN(C)S(=O)(=O)c2cccc3cccnc23)cc1	-3.8	107.0	5.0	4.1	108.0	105.7	nt	nt
O=C(Oc1ccc[nH]c1=O)C1CC1	nt	nt	nt	nt	nt	99.3	nt	nt
CCCCCNS(=O)(=O)c1cc2c3c(c1)CCC(=O)N3CCC2	9.2	101.0	0.0	-1.9	103.0	102.0	nt	nt
COc1ccc(OC)c(-c2nnc3n2N=C(c2ccc(OC)c(OC4CCCC4)c2)CS3)c1	37.6	nt	nt	27.5	nt	95.2	nt	nt
CN(Cc1ccccc1)C(=O)CN1C(=O)NC(C)(c2ccc(C(C)(C)C)cc2)C1=O (stereo unspecified)	41.7*	100.0	-2.0	-14.4	98.0	89.0	20.5	4.5
C#CCOCCOCCOCCNc1nc(N2CCN(C(=O)[C@H]([C@@H](C)CC)n3cc(CCCCN)nn3)CC2)nc(N2CCN(C(=O)[C@H](C)n3cc(CCCN=C(N)N)nn3)CC2)n1	14.2	nt	nt	30.3	nt	108.8	nt	nt
Cc1nn(-c2ccccc2)c2c1C(c1ccccc1)C(C#N)=C(N)O2 (stereo unspecified)	96.5*	104.0	6.0	-30.9	100.0	99.0	14.6	-2.1
O=C(CSc1ccc(-c2ccccn2)nn1)c1ccc(F)cc1	-7.1	117.0	-1.0	13.0	107.0	100.5	nt	nt
CC1=NN(c2ccc(C)c(C)c2)C(=O)/C1=C/c1ccc2c(c1)n(C)c(=O)n2C	93.7*	107.0	0.0	-25.6	104.0	134.4	13.0	5.4
O=C1/C(=N\S(=O)(=O)c2cccs2)C([n+]2ccc(CCCc3ccccc3)cc2)=C([O-])c2ccccc21	45.6*	99.0	-11.0	-90.5	99.0	99.6	13.5	-6.5
C=CCc1cccc(/C=N/NC(=O)CNc2cccc3ccccc23)c1O	96.4*	101.0	0.0	-17.4	104.0	102.8	13.4	4.5
Clc1ccc(/C=N/Nc2ncnc3ccccc23)cc1Cl	42.8*	nt	nt	-10.4	nt	105.7	33.4	13.5
COc1ccc(C(=O)Nc2ccc3oc(-c4cccnc4)nc3c2)cc1OC	5.0	99.0	-12.0	6.5	85.0	103.7	nt	nt
CC(=O)n1c(-c2ccccc2)c(-c2ccccc2)n(C)c1=O	-16.2	nt	nt	7.0	nt	108.3	nt	nt
CCC(C)[C@H]1CNC(=S)N1CCc1cccc2ccccc12 (stereo partly specified)	16.0	83.0	-9.0	10.3	92.0	106.5	nt	nt
C[C@H](NC(=O)c1ccc(C(C)(C)C)cc1)C(=O)N1CCN(C/C=C/c2ccccc2)CC1	42.7*	nt	nt	5.6	nt	111.4	17.6	11.9
CC(C)N(C(=O)[C@H]1C[C@H](CC(=O)NCCC2=CCCCC2)C(=O)N2CCc3c([nH]c4ccc(Cl)cc34)[C@]12C)C(C)C	43.9*	nt	nt	nt	nt	97.1	22.9	11.7
